Screening results as filed in PubChem BioAssay.
The list is not random: actives were taken first. Their share in the collection is about 9.4%.
SKKanGAS inh = inhibitors of SKKanGAS S. pyogenes growth in kanamycin (SK-promoter or general growth effect); inhibition, % at 7.5 µM; BacTiter-Glo, 6 h; 300,000 compounds, 1.3% hits;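 active = mean replicate score, as percent of positive control median, at least 50; inconclusive = mean below 50 but one replicate at or above 50; inactive = mean and every replicate below 50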;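 note: strain carries kanamycin resistance gene driven by streptokinase promoter and grows in 40 µg/ml kanamycin; loss of luminescence reflects streptokinase promoter inhibition or plain growth inhibition; 0% = median of DMSO wells and 100% = positive control at its reference dose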
CSC inhib = cancer stem cell inhibition; inhibition, % at 7.5 µM; cancer stem cell-like cells viability, luminescence; 300,000 compounds, 1.1% hits; AID 2717; in the data active = inhibition above about 75%; inconclusive = no clear call, values can overlap the other calls; tested in HMLE shEcad cells
L major viab = reduces viability of Leishmania major promastigotes | resazurin fluorescence viability | inhibition, % at 10 µM | 200,000 compounds, 9% hits; in the data active = inhibition above about 50%;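 note: promastigotes grown with compound for 44 hours at 28 °C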
Mdm2-MdmX inh = inhibitors of human Mdm2/MdmX interaction; O15151+Q00987; SaOS-2 split-luciferase Mdm2/MdmX complementation, luminescence; inhibition, % at 8 µM; 330,000 compounds, 3% hits;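 active = inhibition of at least 50% at 8 µM in the primary screen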
Beta cell apopt = beta cell apoptosis inhibition | INS-1E cytokine-induced death, ATP luminescence, 48 h; percent of positive-control rescue, neutral wells zero | protection from apoptosis, % (test concentration not listed) | 300,000 compounds, 0.8% hits | AID 435005;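 active = Every replicate reaches about 75%, or at least half do and their mean reaches it too, limit read from the data; inconclusive = At least half of replicates reach the limit but their mean does not; inactive = Under half of replicates reach the limit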;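 note: 0% = cytokine-treated negative control wells and 100% = positive control rescue; higher means more ATP so stronger rescue from cytokine killing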
T cruzi repl = T. cruzi replication inhibition; inhibition, % (test concentration not listed); 300,000 compounds, 1.4% hits; T. cruzi beta-gal in NIH3T3, luminescence, 90 h;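 active = mean inhibition across valid replicates above about 55%, limit read from the data; inconclusive = mean below that limit but half or more replicates reach it; inactive = mean below it, under half of replicates reach it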;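 note: signal also drops with host cell toxicity which is not excluded here; 0% = plate median of DMSO wells and 100% = zero luminescence signal; higher percent means less beta-gal luminescence so fewer parasites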
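Material: NIH/3T3 host cells with β-galactosidase reporter T. cruzi; Input: 5,000 host fibroblasts per well; Medium: DMEM, 2% fetal bovine serum; Compound: 50 nL DMSO compound solution per well; Schedule: 3 h host attachment, then at least 90 h co-culture; Detection: luminescent β-galactosidase signal after 60 min lysis.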
An asterisk follows results filed as active; ? = inconclusive; / = no result shown.

SMILES	SKKanGAS inh	CSC inhib	L major viab	Mdm2-MdmX inh	Beta cell apopt	T cruzi repl
COc1ccc(-n2c(C)cc(/C=C3\SC(=S)NC3=O)c2C)cc1	17	10	3	-30	6	7
CCOC(=O)C1=C(CBr)NC(=O)NC1C (stereo not given)	-1	-4	7	-13	-2	-8
COc1ccc(C(=O)C2CCCN(C3Cc4ccccc4C3)C2)c(OC)c1 (stereo not given)	-4	16	94*	8	/	13
Cc1nc(N2CCCCC2)c2c(C)c(C(=O)Nc3ccccc3C(F)(F)F)sc2n1	9	77*	42	12	-2	49
O=C(COC(=O)Cc1c(F)cccc1Cl)NC(=O)Nc1ccccc1F	/	-9	/	-2	-3	/
O=S(=O)(c1ccccc1C(F)(F)F)N1CCN(c2ncnc3sccc23)CC1	/	6	/	29	27	/
COc1ccc(Nc2nc(NCC3CCCO3)nc(N)c2[N+](=O)[O-])cc1 (stereo not given)	23	-1	/	20	-2	-14
Cc1ccccc1NC(=O)c1cccc(OCc2c(C)noc2C)c1	-2	-2	59*	-2	-1	0
CC(Oc1ccc(Cl)cc1Cl)C(=O)Nc1ccc2oc(-c3ccncc3)nc2c1 (stereo not given)	51*	63	19	41	4	53
CCCCCCCCNC(=O)c1cccnc1SCC(=O)Nc1ccccc1OC	7	1	82*	15	-1	9
CCN1C(=O)[C@H]2[C@H]3CN=C(SCc4ccc(OC)cc4)N3[C@@](CC)(C(=O)OC)[C@H]2C1=O	/	/	/	8	/	/
O=C(COC(=O)c1ccc(N2CCOCC2)c([N+](=O)[O-])c1)Nc1ccc2c(c1)OCO2	-1	-7	18	6	1	-13
CCCC1(C)SC(NC(C)=O)=NN1C(C)=O (stereo not given)	-2	/	-2	24	-5	0
Cn1cnc(Sc2ncnc3nc[nH]c23)c1[N+](=O)[O-]	-1	84*	/	17	-3	29
Cn1cnc([N+](=O)[O-])c1Sc1ncnc2nc[nH]c12	47	85*	/	20	3	16
CC(C)(C)N(Cc1ccccc1)C(=O)c1cc2ccccc2o1	13	78*	/	5	0	20
CCOC(=O)c1[nH]c2ccc(OC)cc2c1NC(=S)N1CCN(c2ccccc2)CC1	7	3	77*	8	1	10
Cc1ccc(N(C(=O)c2ccccc2Cl)C2=NC(C)CS2)c(C)c1 (stereo not given)	-4	22	94*	15	6	32
c1ccc2c(c1)CCN(C1=Nc3cccc4cccc1c34)C2	/	/	69*	-33	/	/
CC(=O)Nc1ccc(S(=O)(=O)c2ccc(N)cc2)cc1	-9	-15	-9	16	/	-20
O=C(Nc1cccc2cccnc12)c1cccnc1	-1	0	24	-16	2	-12
CCOc1ccccc1-c1nc(-c2ccc(NC(=O)Cc3ccccc3OC)cc2)no1	6	/	28	6	5	56*
CCC(C)N1CCN(C(=O)C2CCN(S(=O)(=O)c3c(C)noc3/C=C/c3ccco3)CC2)CC1 (stereo not given)	-6	18	/	27	0	24
CC1=C(C(=O)OCC2CCCO2)C(c2ccc(C)o2)C2=C(CC(c3ccc(N(C)C)cc3)CC2=O)N1 (stereo not given)	/	/	85*	/	/	/
CCc1nnc(NC(=O)CSCc2cc(=O)n3ccsc3n2)s1	3	-15	/	4	-5	-8
SMILES	SKKanGAS inh	CSC inhib	L major viab	Mdm2-MdmX inh	Beta cell apopt	T cruzi repl
c1ccc(CSC2=NNC(c3ccccn3)S2)cc1 (stereo not given)	83*	125*	/	41	52	63*
CCOCCCN1C(=O)CN(C2CCC(C)CC2)C(=O)C1c1ccc(C)cc1 (stereo not given)	1	-9	-3	5	4	-6
O=C(CSc1nc2ccccc2c(=O)n1-c1ccc(F)cc1F)Nc1ccc2c(c1)CCC2	4	-3	99*	27	15	42
c1ccc(SCCCCNC2CCCC2)cc1	7	1	87*	9	-4	5
COc1ccc(NC(=O)CCCCCn2nnc3ccccc3c2=O)cc1	-2	-2	/	-26	11	-6
O=C(NNC(=O)c1ccccc1F)c1ccc(Cl)c(S(=O)(=O)N2CCOCC2)c1	/	-1	/	18	-2	/
